# From ChEMBL document CHEMBL1146298, “Identification of the benzodiazepines as a new class of antileishmanial agent” (Bioorg Med Chem Lett, 2007)
# Calls of active or inactive are those of the source. No cut-off for these calls is given here.
# How the values were obtained:
# Leishmania donovani [1] = assay: Antileishmanial activity against antimony-sensitive Leishmania donovani 200016 promastigotes in bone marrow-derived macrophages assessed as parasite suppression at 100 ug/ml; type: functional
# Outline: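 Fixed 72 h post-treatment and Giemsa-stained (10% v/v). Percent of 200 random cells infected was scored, and mean % suppression ± SE was taken against the control mean. Mann–Whitney U test vs control, p < 0.05 significant.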
# Leishmania donovani [2] = assay: Antileishmanial activity against antimony-sensitive Leishmania donovani 200016 promastigotes in bone marrow-derived macrophages; type: functional; conditions: read-out: LD50 (the source's name)
# Outline: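 After 72 h, cells fixed and stained with 10% v/v aqueous Giemsa; mean percentage of infected cells scored from 200 random cells. Mean percentage suppression ± SE computed against control mean; significance tested by Mann–Whitney U test, p < 0.05.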
# Leishmania donovani [3] = assay: Antileishmanial activity against antimony-sensitive Leishmania donovani 200016 promastigotes in bone marrow-derived macrophages at 37 ug/ml; type: functional
# Macrophage = assay: Decrease in cellular glutathione levels in macrophages; type: functional, cell-based; conditions: Homo sapiens
# [4] = Toxicity against bone marrow-derived macrophages; type: cell-based; conditions: human, macrophage
SMILES,Activity (Leishmania donovani [1]),further results
O=C1Nc2ccccc2C(=O)N2CCC[C@H]12,85.4%,
O=C1N[C@@H](Cc2ccccc2)C(=O)Nc2ccccc21,53.5%,
C[C@@H]1NC(=O)c2ccccc2NC1=O,28%,
CN1C(=O)CN(C2CCCCC2)C(=O)c2ccccc21,26.4%,
CN1C(=O)CN(CC2CCCCC2)C(=O)c2cc(Cl)ccc21,85%,LC50 (Leishmania donovani [2]): 115 µM; Activity (Leishmania donovani [3]): 73%; Activity (Macrophage): Active
O=C1c2ccccc2NC[C@@H]2CCCN12,70.6%,
CN1C(=O)CN(Cc2ccccc2)C(=O)c2ccccc21,51%,
O=C1CNC(=O)c2ccccc2N1,19%,
O=C1N[C@@H](Cc2ccc(O)cc2)C(=O)Nc2ccccc21,64.4%,
O=C1Nc2ccccc2C(=O)N2Cc3ccccc3C[C@@H]12,25%,
CN1C(=O)CN(CC2CC2)C(=O)c2ccccc21,inactive,
O=C1Nc2ccccc2C(=O)N2CCC[C@@H]12,70.3%,
COc1cccc(CN2CC(=O)N(C)c3ccccc3C2=O)c1,54.6%,
c1ccc2c(c1)CN1CCC[C@@H]1CN2,67.8%,
c1ccc2c(c1)CN1CCC[C@H]1CN2,23%,
CN1CC(=O)N(C)c2ccccc2C1=O,inactive,
CN1C(=O)CN(c2ccccc2)C(=O)c2ccccc21,inactive,
O=C1N[C@H](Cc2ccccc2)C(=O)Nc2ccccc21,23%,
O=C1c2ccccc2NC[C@H]2CCCN12,61.7%,
CC(C)C[C@@H]1NC(=O)c2ccccc2NC1=O,inactive,
CN1C(=O)CN(CC2CCCCC2)C(=O)c2ccccc21,,Activity (Leishmania donovani [3]): inactive; Activity [4]: Toxic; Activity (Macrophage): Active
CN1C(=O)CN(CCc2ccccc2)C(=O)c2ccccc21,19.6%,
CCCCCCN1CC(=O)N(C)c2ccccc2C1=O,inactive,Activity [4]: Toxic
CCCN1CC(=O)N(C)c2ccccc2C1=O,72%,
O=C1Nc2ccccc2C(=O)N2CSC[C@@H]12,33%,Activity [4]: Toxic
